Experimental data published in ChEMBL document CHEMBL1124420, “Structure-activity relationships of pyrimidine nucleosides as antiviral agents for human immunodeficiency virus type 1 in peripheral blood mononuclear cells” (J Med Chem, 1989).

Assays:
[1] = Cytotoxic effect in uninfected human peripheral blood mononuclear (PBM) cells
[2] = system: Human immunodeficiency virus 1; experiment: Antiviral activity against HIV I strain (LAV) in human peripheral blood mononuclear (PBM) cells; type: functional, organism-based
Summary of the method: (§1)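 Human PBM cells from normal donors, mitogen-stimulated for 3 days (10⁶ cells/mL), were infected with HIV-1 LAV at about 100 TCID₅₀/mL. Drugs at various concentrations were added about 45 min post-infection, in fungizone-free medium. On day 5, virus was pelleted from the clarified supernatant and its reverse transcriptase activity measured. EC₅₀ came from the median effect method, and active compounds were retested with different donor cells.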

[3] = Antiviral activity against HIV I strain (LAV) in human peripheral blood mononuclear (PBM) cells; Range is 0.081 - 0.22; type: functional; summary of the method: as §1
[4] = Antiviral activity against HIV I strain (LAV) in human peripheral blood mononuclear (PBM) cells; Range is 0.66 - 1.19; type: functional; summary of the method: as §1
[5] = Antiviral activity against HIV I strain (LAV) in human peripheral blood mononuclear (PBM) cells; Range is 0.056 - 1.00; type: functional; summary of the method: as §1
[6] = Antiviral activity against HIV I strain (LAV) in human peripheral blood mononuclear (PBM) cells; Range is 0.002 - 0.009; type: functional; summary of the method: as §1
[7] = system: Moloney murine leukemia virus; experiment: Antiviral activity against Moloney murine leukemia virus; type: functional; conditions: read-out: ED50 (the source's name)
[8] = Antiviral activity against HIV-1 in human peripheral blood mononuclear (PBM) cells; type: functional; conditions: read-out: ED50 (the source's name)
[9] = Antiviral activity against HIV I strain (LAV) in human peripheral blood mononuclear (PBM) cells; Range is 0.18 - 0.46; type: functional
[10] = Antiviral activity against HIV I strain (LAV) in human peripheral blood mononuclear (PBM) cells; Range is 0.009 - 0.04; type: functional; summary of the method: as §1
[11] = Antiviral activity against HIV I strain (LAV) in human peripheral blood mononuclear (PBM) cells; Range is 68.3 - 79.9; type: functional; summary of the method: as §1

SMILES	IC50 [1]	EC50 [2]	other results
CCc1cn(C2C[C@@H](O)[C@@H](CN)O2)c(=O)[nH]c1=O (stereo partly specified)	> 10 µM	94.3 µM	
Cc1cn([C@H]2C[C@H](N=[N+]=[N-])[C@@H](CO)O2)c(=O)nc1N	> 200 µM		EC50 [3]: 81 nM
CCc1cn(C2C[C@@H](I)[C@@H](CO)O2)c(=O)[nH]c1=O (stereo partly specified)	> 100 µM	86 µM	
Cc1cn([C@H]2C[C@H](O)[C@@H](CN=[N+]=[N-])O2)c(=O)[nH]c1=O	> 100 µM	8.6 µM	
Cc1cn([C@H]2C[C@H](I)[C@@H](CO)O2)c(=O)[nH]c1=O	> 100 µM	46.3 µM	
O=c1ccn([C@H]2CC[C@@H](CO)O2)c(=O)[nH]1		96.8 µM	
CCc1cn(C2C[C@@H](O)[C@@H](CN=[N+]=[N-])O2)c(=O)[nH]c1=O (stereo partly specified)	> 100 µM	> 100 µM	
NC[C@H]1OC(n2ccc(=O)[nH]c2=O)C[C@H]1O (stereo partly specified)	> 100 µM	> 100 µM	
CCc1cn(C2C[C@@H](N)[C@@H](CO)O2)c(=O)[nH]c1=O (stereo partly specified)	> 100 µM	54.9 µM	
CCc1cn([C@H]2C=C[C@@H](CO)O2)c(=O)[nH]c1=O	> 100 µM	75.7 µM	
Cc1cn([C@H]2C[C@H](O)[C@@H](CN)O2)c(=O)[nH]c1=O	> 100 µM	77.4 µM	
OC[C@@H]1C=C[C@H](c2cnc(O)nc2O)O1	> 100 µM	> 100 µM	
Cc1cn([C@H]2C[C@H](N)[C@@H](CO)O2)c(=O)[nH]c1=O [3-AMINO- 3-DEOXYTHYMIDINE]	> 100 µM	> 100 µM	
CCc1cn([C@H]2CC[C@@H](CO)O2)c(=O)[nH]c1=O	> 100 µM	4.9 µM	
[N-]=[N+]=N[C@H]1C[C@H](n2cc(Br)c(=O)[nH]c2=O)O[C@@H]1CO	> 100 µM	1.04 µM	
O=c1ccn(C2C[C@@H](I)[C@@H](CO)O2)c(=O)[nH]1 (stereo partly specified)	> 100 µM	12.1 µM	
[N-]=[N+]=NC[C@H]1OC(n2ccc(=O)[nH]c2=O)C[C@H]1O (stereo partly specified)	> 100 µM	> 100 µM	
[N-]=[N+]=N[C@@H]1CC(n2cc(/C=C/Br)c(=O)[nH]c2=O)O[C@@H]1CO (stereo partly specified)	> 100 µM	> 100 µM	
[N-]=[N+]=N[C@H]1C[C@H](n2ccc(N)nc2=O)O[C@@H]1CO	> 400 µM		EC50 [4]: 660 nM
CCc1cn([C@H]2C[C@H](N=[N+]=[N-])[C@@H](CO)O2)c(=O)[nH]c1=O	1000 µM		EC50 [5]: 56 nM
Cc1cn([C@H]2CC[C@@H](CO)O2)c(=O)[nH]c1=O	> 100 µM	0.17 µM	
N[C@H]1C[C@H](n2ccc(=O)[nH]c2=O)O[C@@H]1CO	> 100 µM	60 µM	
Cc1cn([C@H]2C[C@H](N=[N+]=[N-])[C@@H](CO)O2)c(=O)[nH]c1=O [ZIDOVUDINE]	200 µM		EC50 [6]: 2 nM
CCCc1cn(C2C[C@@H](N=[N+]=[N-])[C@@H](CO)O2)c(=O)[nH]c1=O (stereo partly specified)	> 100 µM	63 µM	
[N-]=[N+]=N[C@@H]1CC(n2cc(I)c(=O)[nH]c2=O)O[C@@H]1CO (stereo partly specified)	> 100 µM	1.14 µM	
[N-]=[N+]=N[C@H]1C[C@H](n2ccc(=O)[nH]c2=O)O[C@@H]1CO [NAVURIDINE]	1000 µM		EC50 [7]: 52 µM; EC50 [8]: 178 nM; EC50 [9]: 180 nM
Cc1cn([C@H]2C=C[C@@H](CO)O2)c(=O)[nH]c1=O [STAVUDINE]	70 µM		EC50 [10]: 9 nM
O=c1ccn([C@H]2C=C[C@@H](CO)O2)c(=O)[nH]1	> 100 µM		EC50 [11]: 68.3 µM
Nc1ncc([C@H]2CC[C@@H](CO)O2)c(O)n1	> 100 µM	> 100 µM	
[N-]=[N+]=N[C@@H]1CC(c2cnc(O)nc2O)O[C@@H]1CO (stereo partly specified)	> 100 µM	> 100 µM	
